Columns and labels:
Vero = assay: Cytotoxicity against african green monkey Vero cells; assay type: cell-based; conditions: chlorocebus sabaeus
How it was run: (§1)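 Cytotoxicity was profiled in three cell types: primary human peripheral blood mononuclear (PBM) cells, CEM (a human T-cell-derived line) and Vero (African green monkey kidney epithelial cells).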

Hepatitis C virus = assay: Antiviral activity against Hepatitis C virus infected in human HuH7 cells assessed as viral RNA replication; assay type: functional, organism-based, Hepacivirus hominis; conditions: Huh-7
How it was run: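 Subgenomic HCV replicon in Huh7 cells; inhibition of HCV RNA replication measured by extraction and amplification of HCV RNA. Each concentration run in triplicate and reported as mean; EC50 derived.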

CCRF-CEM = assay: Cytotoxicity against human CEM cells; assay type: cell-based; how it was run: as §1
PBMC = assay: Cytotoxicity against human PBMC; assay type: cell-based; how it was run: as §1
Huh-7 = assay: Cytotoxicity against human HuH7 cells; assay type: cell-based
How it was run: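 Huh7 cytotoxicity measured together with the replicon antiviral assay, by extraction and amplification of ribosomal RNA. Each concentration run in triplicate and reported as mean.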

SMILES | CC50 (Vero) | EC50 (Hepatitis C virus) | EC90 (Hepatitis C virus) | CC50 (CCRF-CEM) | CC50 (PBMC) | CC50 (Huh-7)
CC(C)(C)[C@H](NC(=O)NC1CCCCC1)C(=O)N1CC2(Cc3ccccc3C2)C1C(=O)NC(CC1CCC1)C(=O)C(=O)NC1CC1 (some centres undefined) | 26 µM | 5.8 µM | 9.8 µM | 15 µM | 15 µM | 5.5 µM
CCCC(NC(=O)C1N(C(=O)[C@@H](NC(=O)Nc2ccccc2)C(C)(C)C)CC12Cc1ccccc1C2)C(=O)C(=O)NC1CC1 (some centres undefined) | 46 µM | > 10 µM | > 10 µM | – | 15 µM | > 10 µM
CCCC(NC(=O)C1N(C(=O)[C@@H](NC(=O)[C@@H](NC(=O)c2cnccn2)C2CCCCC2)C(C)(C)C)CC12Cc1ccccc1C2)C(=O)C(=O)NC1CC1 (some centres undefined) | > 100 µM | > 10 µM | > 10 µM | 72 µM | > 100 µM | > 10 µM
CCCC(NC(=O)C1N(C(=O)[C@@H](NC(=O)Nc2ccc(OC)cc2)C(C)(C)C)CC12Cc1ccccc1C2)C(=O)C(=O)NC1CC1 (some centres undefined) | 43 µM | > 10 µM | > 10 µM | – | 22 µM | > 10 µM
C=CCNC(=O)C(=O)C(CCC)NC(=O)C1CCN1C(=O)[C@@H](NC(=O)[C@@H](NC(=O)c1cnccn1)C1CCCCC1)C(C)(C)C (some centres undefined) | > 100 µM | > 10 µM | > 10 µM | 30 µM | 27 µM | > 10 µM
CCCC(NC(=O)C1N(C(=O)[C@@H](NC(=O)NC2CCCC2)C(C)(C)C)CC12Cc1ccccc1C2)C(=O)C(=O)NC1CC1 (some centres undefined) | 95 µM | > 10 µM | > 10 µM | – | > 100 µM | > 10 µM
CCCC(NC(=O)C1N(C(=O)[C@@H](NC(=O)NC(C)(C)C)C(C)(C)C)CC12Cc1ccccc1C2)C(=O)C(=O)NC1CC1 (some centres undefined) | > 100 µM | 13 µM | 31 µM | – | > 100 µM | 27 µM
CCCC(NC(=O)C1N(C(=O)[C@@H](NC(=O)[C@@H](NC(=O)c2cnccn2)C2CCCCC2)C(C)(C)C)CC12CCCCC2)C(=O)C(=O)NCCF (some centres undefined) | 21 µM | 5.4 µM | 9.7 µM | 5.4 µM | 32 µM | > 10 µM
CC(C)(C)[C@H](NC(=O)[C@@H](NC(=O)c1cnccn1)C1CCCCC1)C(=O)N1CC2(Cc3ccccc3C2)C1C(=O)NC(CC1CC1)C(=O)C(=O)NC1CC1 (some centres undefined) | > 100 µM | 0.8 µM | 1.5 µM | 14 µM | 12 µM | –

From ChEMBL document CHEMBL2440035, “Azetidines and spiro azetidines as novel P2 units in hepatitis C virus NS3 protease inhibitors” (Bioorg Med Chem Lett, 2013)
